MC4R ag barr: MC4R agonists recruiting beta-arrestin, primary screen, cell-based, luminescence, agonist arm of biased-ligand search; U2OS MC4R beta-arrestin complementation; percent of melanotan II response, DMSO zero; activation, % at 8.9 µM; Melanocortin receptor 4 (Homo sapiens), P32245; 360,000 tested, 0.98% active;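 active = activation above a per-plate cutoff, the mean activation of sample wells on that plate plus 3 SD, cut at about 8% in these data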
MC4R antagonist: MC4R antagonists of cAMP signaling, primary screen, cell-based, TR-FRET, antagonist arm of biased-ligand search | MC4R-expressing cells, MTII-stimulated cAMP, LANCE TR-FRET | inhibition, % at 6.5 µM | 360,000 tested, 0.48% active;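 active = inhibition above its plate's cutoff, the mean of tested wells on that plate plus 3 SD, cut at about 29% in these data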;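 note: 0% = Melanotan II alone and 100% = Melanotan II plus saturating MCL0020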
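material = U2OS cells stably expressing human melanocortin 4 receptor (MC4R) | also added = Melanotan II challenge | dosing = single nominal compound dose of 6.5 µM | detection = TR-FRET with Eu-cAMP and labeled anti-cAMP, 671 nm | replication = singlicate | timing = compound 30 min, challenge 1 h, detection 1 h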
NTR1 ag: agonists of human NTR1, primary screen, imaging, U2OS cells, beta-arrestin-GFP, high content; Neurotensin receptor type 1 (Homo sapiens), P30989; NTR1-U2OS beta-arrestin-GFP spot imaging, agonist mode; activation, % at 20 µM; 330,000 tested, 0.17% active; AID 493036, 2011;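 active = activation at or above 40% of the spot to cytoplasm intensity ratio, with at least 20 cells analyzed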;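 note: 0% = DMSO without peptide and 100% = 100 nM NTR1 peptide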
Target sequence (P30989 whole entry, looked up): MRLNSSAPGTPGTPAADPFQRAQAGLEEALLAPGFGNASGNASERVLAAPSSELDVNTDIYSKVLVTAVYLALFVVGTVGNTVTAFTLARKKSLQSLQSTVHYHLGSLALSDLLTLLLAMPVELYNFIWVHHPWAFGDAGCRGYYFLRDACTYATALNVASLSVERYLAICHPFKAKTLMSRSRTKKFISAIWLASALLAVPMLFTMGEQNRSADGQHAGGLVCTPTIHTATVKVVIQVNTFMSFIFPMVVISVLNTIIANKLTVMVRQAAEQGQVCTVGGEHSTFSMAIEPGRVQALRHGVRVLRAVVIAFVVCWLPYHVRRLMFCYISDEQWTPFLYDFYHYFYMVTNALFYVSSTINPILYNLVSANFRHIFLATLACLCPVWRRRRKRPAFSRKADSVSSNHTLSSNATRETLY
aDG glyco up: activators of alpha-DG glycosylation, primary screen, uHTS, Pro5-aDG cells, AlphaScreen; alpha-DG glycosylation AlphaScreen (IIH6); 0% Pro5, 100% B10-LARGE cell signal; activation, % at 10 µM; 360,000 tested, 0.22% active;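 active = activation of at least 8% versus controls, or a plate z-score of at least 8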;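 note: Pro5 are CHO cells carrying HIG-tagged alpha-DG that lacks glycosylation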
H9c2 TAG inh: inhibitors of triacylglycerol accumulation, primary screen, cell-based, uHTS, fluorescence, H9c2; inhibition, % at 12.5 µM; H9c2 cells, Nile Red lipid (TAG) fluorescence; cells loaded with 200 µM oleic acid; 230,000 tested, 0.66% active;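 active = pattern-corrected inhibition of lipid staining of at least 50% with the nuclear-stain viability signal not falling by more than 50%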;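 note: 0% = DMSO wells and 100% = triacsin C control wells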
TbMetRS inhib: T. brucei MetRS inhibitors, primary screen, biochemical, luminescence. methionyl-tRNA synthetase (Trypanosoma brucei brucei). purified T. brucei MetRS, ATP depletion, Kinase-Glo luminescence. inhibition, % at 11.9 µM. 360,000 tested, 0.4% active. AID 624268, 2012;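 active = inhibition above a per-plate cutoff of the control wells' mean inhibition plus 3 SD, cut at about 5.5% in these data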;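 note: 0% = DMSO wells median and 100% = median of wells with control inhibitor compound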
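Material: T. brucei methionyl-tRNA synthetase, purified; reagent: substrates ATP, L-methionine and bulk Escherichia coli tRNA; dosing: 11.9 µM single point; timing: 15 min plus 2 h at 25 °C; detection: luminescence of leftover ATP; evaluation: % inhibition; control set: DMSO-only wells as low control; replicates: singlicate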
MC4R barr conf: MC4R beta-arrestin agonists, retest, confirmation, cell-based, luminescence, U2OS. 2,400 tested, 31% active. U2OS MC4R beta-arrestin recruitment; scaled DMSO 0%, Melanotan II 100%. activation, % at 8.9 µM. AID 602192, 2012. shares compounds with MC4R ag barr;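 active = mean activation across replicates above the hit cutoff set in the earlier primary screen, cut at about 8% in these data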
MOR-DOR barr ag: agonists of MOR-DOR heterodimerization, counter-screen for MC4R biased agonist project, cell-based, luminescence. activation, % at 9.2 µM. shares compounds with MC4R ag barr. 2,400 tested, 5.8% active. U2OS PathHunter beta-arrestin, beta-gal luminescence; percent of deltorphin B response, DMSO zero;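 active = mean activation across replicates exceeds the hit threshold derived in the earlier primary screen, cut at about 18% in these data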;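 note: 100% = deltorphin B at 0.9 µM final and 0% = DMSO alone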
* marks the source's active call; other numbers are inactive results. Hits are enriched below; roughly 2.4% of the tested compounds scored in any of these assays.

Screening CCc1ccc(CCC(=O)Nc2ncc(Cc3ccccc3Cl)s2)o1 returned MC4R ag barr 18.2*, MC4R antagonist -27.4, NTR1 ag 0.0, aDG glyco up -0.1, TbMetRS inhib -0.5, MC4R barr conf 24.8* and MOR-DOR barr ag 12.9.
Screening COc1cc(C(O)c2nc(-c3cccc(C(F)(F)F)c3)cs2)ccc1F (configuration not stated) returned MC4R ag barr -0.5, MC4R antagonist 5.3, aDG glyco up 0.0, H9c2 TAG inh -9.8 and TbMetRS inhib -0.3.
Screening Cc1cc(Br)ccc1SCC(=O)OCC(O)=C(C#N)c1nc2ccccc2[nH]1 returned MC4R ag barr 6.3, MC4R antagonist 7.2, aDG glyco up 0.5, H9c2 TAG inh 16.5 and TbMetRS inhib -0.2.
CCCS(=O)(=O)NC(=O)C1(C)CCCN(C(=O)C(C)(C)Oc2ccc(Cl)cc2)C1 (configuration not stated) was read as MC4R ag barr -1.2, MC4R antagonist 2.8, aDG glyco up 0.5, H9c2 TAG inh 1.0 and TbMetRS inhib -0.1.
Screening COc1ccc(C(CCNCc2ccc(OC(C)C)cc2)c2ccccc2OC)cc1 (configuration not stated) returned MC4R ag barr 12.6*, MC4R antagonist 9.4, NTR1 ag 25.3, aDG glyco up -0.2, TbMetRS inhib -0.5, MC4R barr conf 15.1* and MOR-DOR barr ag 25.4*.
`Cc1ccccc1-c1nc(-c2ccc(NC(=O)c3ccc(Br)o3)cc2)no1` gave MC4R ag barr 30.1*, MC4R antagonist 5.3, NTR1 ag 2.6, aDG glyco up 0.3, TbMetRS inhib -0.8, MC4R barr conf 21.4* and MOR-DOR barr ag 4.4.
`O=C(OCC(O)C1OC(c2ccccc2)OC(COC(=O)c2ccccc2)C1O)c1ccccc1` (configuration not stated) gave aDG glyco up -0.3 and TbMetRS inhib -0.3.
`CC(=O)C1=CCC(c2cccc3ccccc23)N(S(=O)(=O)c2ccc(C)cc2)C1` (configuration not stated) gave aDG glyco up 0.1 and TbMetRS inhib -0.7.
CC(=O)Nc1cc(-c2ccc(S(C)(=O)=O)cc2)cn2c(-c3ccc(F)cc3)cnc12 was read as MC4R ag barr 1.7, MC4R antagonist 9.8, aDG glyco up -0.3, H9c2 TAG inh -1.2 and TbMetRS inhib -0.1.
`COc1ccc(-c2ccc(SCC(=O)Nc3nccs3)nn2)cc1OC` gave MC4R ag barr 10.6*, MC4R antagonist 3.3, NTR1 ag 1.0, aDG glyco up -0.2, H9c2 TAG inh 6.3, TbMetRS inhib -0.9, MC4R barr conf 3.2 and MOR-DOR barr ag 2.3.
Screening Cc1ccccc1OCC(=O)Nc1ccc2c(c1)C(=O)c1ccccc1C2=O returned MC4R ag barr 22.1*, MC4R antagonist 1.6, NTR1 ag 7.3, aDG glyco up -0.2, H9c2 TAG inh 6.7, TbMetRS inhib -1.4, MC4R barr conf 8.9* and MOR-DOR barr ag 4.5.
CC(C)n1c(O)c(/C=C2\C=Nc3ccccc32)sc1=Nc1ccccc1 was read as MC4R ag barr 12.9*, MC4R antagonist -3.5, NTR1 ag 12.6, aDG glyco up -0.3, TbMetRS inhib 0.0, MC4R barr conf -2.3 and MOR-DOR barr ag 2.9.
Screening O=C(CCN1C(=O)/C(=C/c2ccccc2)SC1=S)Nc1cccnc1 returned MC4R ag barr 11.2*, MC4R antagonist 14.1, NTR1 ag 6.2, aDG glyco up -0.1, TbMetRS inhib 0.0, MC4R barr conf 2.0 and MOR-DOR barr ag 6.1.
Screening COc1ccc(C(=O)Cn2c(C(=O)/C=C/c3ccccc3)nc3ccccc32)cc1 returned MC4R ag barr 22.7*, MC4R antagonist 11.4, NTR1 ag 17.1, aDG glyco up -0.4, H9c2 TAG inh 22.4, TbMetRS inhib -3.2, MC4R barr conf 9.4* and MOR-DOR barr ag 4.3.
For CCCc1nc2c3ccccc3ccn2c1CC(C)(C)C the results were aDG glyco up 0.1 and TbMetRS inhib -0.2.
CC(C)(C)N1C(=O)c2ccccc2NC(=O)C1C(=O)NCCc1ccccc1F (configuration not stated) was read as aDG glyco up 0.0 and TbMetRS inhib -0.6.
For CCOC(=O)c1[nH]c(COC(=O)CCOc2ccccc2OC)c(C(=O)OCC)c1C the results were MC4R ag barr 16.4*, MC4R antagonist 4.7, NTR1 ag 0.5, aDG glyco up 0.1, TbMetRS inhib 0.3, MC4R barr conf 2.0 and MOR-DOR barr ag 6.5.
Screening CC(C)Oc1ccc(CN2CCC2(C)C(=O)Nc2cccc(Oc3ccccc3)c2)cc1 (configuration not stated) returned MC4R ag barr 0.1, MC4R antagonist 7.8, aDG glyco up -0.2, H9c2 TAG inh 2.7 and TbMetRS inhib 0.2.
Screening NC(=O)CSc1nnc(NC(=O)C23CC4CC(CC(C4)C2)C3)s1 returned MC4R ag barr -0.2, MC4R antagonist -0.7, NTR1 ag 2.5, aDG glyco up 0.1 and TbMetRS inhib 0.0.
O=C(Nc1ccnn1C1CCN(C(=O)c2cccnc2)CC1)c1cccc(F)c1 was read as MC4R ag barr -0.1, MC4R antagonist 0.7, aDG glyco up -0.2, H9c2 TAG inh 9.2 and TbMetRS inhib -0.2.
`Fc1cccc(Cc2c(-c3ccc(Cl)cc3)nc3ccc(Br)cn23)c1` gave aDG glyco up 0.2 and TbMetRS inhib 0.0.
For COC(=O)[C@@]12C[C@@H](CC(=O)N3CCSCC3)C(=O)N(Cc3cccc4ccccc34)C1=CCC(C)(C)C2 the results were aDG glyco up -0.2 and TbMetRS inhib -0.9.
`Oc1ccc(C(=S)N2CCN(c3cccc(Cl)c3)CC2)cc1` gave MC4R ag barr 9.8*, MC4R antagonist -6.0, NTR1 ag 3.3, aDG glyco up -0.1, H9c2 TAG inh 24.2, TbMetRS inhib -1.3, MC4R barr conf 5.7 and MOR-DOR barr ag 10.1.
For CC(=O)Nc1cccc(-c2csc(C(O)c3cccc(Cl)c3)n2)c1 (configuration not stated) the results were MC4R ag barr -0.4, MC4R antagonist 4.4, aDG glyco up 0.5, H9c2 TAG inh -8.9 and TbMetRS inhib 0.1.
